Reference: ChEMBL document CHEMBL3621122, “Synthesis of new indole-based bisphosphonates and evaluation of their chelating ability in PE/CA-PJ15 cells” (Eur J Med Chem, 2015)
Active and inactive are the calls of the source. The calls are words filed in the database; no cut-off is given here.

Tests used:
Liver microsome [1] = experiment: Retention time of the compound in human liver microsomes at 5 uM preincubated for 5 mins followed by NADPH addition measured after 30 mins by LC/MS analysis; type: ADME; conditions: 0.5 h
Summary of the method: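 Microsomal incubation: 0.5 mg protein/ml, 5 µM substrate final, pH 7.4 phosphate, 5 min preincubation at 37 °C, 1 mM NADPH, quenched at 0 and 30 min with cold acetonitrile. Supernatant run by HPLC-MS/MS on a C18 column (100 × 2.1 mm, 40 °C). Mobile phases were water/0.1% formic acid and acetonitrile/0.1% formic acid at 0.3 mL/min, gradient from 0% B.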

Liver microsome [2] = experiment: Drug level in human liver microsomes treated with tetraethyl (3-(indol-3-yl)propane-1,1-diyl)bis(phosphonate) at 5 uM preincubated for 5 mins followed by NADPH addition measured after 30 mins by LC/MS analysis; type: ADME; conditions: 0.5 h
Summary of the method: (§1)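 Human liver microsomes (0.5 mg protein/ml) with substrate at 5 µM final in 100 mM potassium phosphate pH 7.4. Preincubated 5 min at 37 °C with shaking, then started with 1 mM NADPH. Stopped at 0 and 30 min with cold acetonitrile containing labetalol internal standard. Spun 12,000 g, 5 min, 4 °C; supernatant analysed by HPLC-MS/MS.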

Homo sapiens [3] = species: Homo sapiens; experiment: Metal chelating activity in human PE/CA-PJ15 cells assessed as decrease in extracellular Ca2+ concentration at 30 uM by FURA-2 AM probe-based spectrophotofluorometric analysis; type: functional, cell-based; set-up: scale not given: the % may be the effect or the level left
Summary of the method: (§2)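 Cell suspension was diluted into HBSS with 1 mM CaCl2 and lysed with 1% Triton X-100. Ca2+/Fura-2 fluorescence after lysis was set as 100%, and bisphosphonate (10–30 µM) was then added. The fluorescence drop was followed over time and read at 30 µM. Mean of 10 experiments ± SEM.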

Homo sapiens [4] = species: Homo sapiens; experiment: Metal chelating activity in human PE/CA-PJ15 cells assessed as change in cytosolic Ca2+ concentration at 60 uM after 50 secs using Ca2+ free medium by FURA-2 AM probe-based spectrophotofluorometric analysis; type: functional, cell-based
Homo sapiens [5] = species: Homo sapiens; experiment: Metal chelating activity in human PE/CA-PJ15 cells assessed as change in cytosolic Ca2+ concentration at 60 uM after 50 secs using Ca2+ containing medium by FURA-2 AM probe-based spectrophotofluorometric analysis; type: functional, cell-based
Homo sapiens [6] = species: Homo sapiens; experiment: Increase in cytosolic Ca2+ concentration in human PE/CA-PJ15 cells after 50 secs using Ca2+ containing medium by FURA-2 AM probe-based spectrophotofluorometric analysis; type: functional, cell-based
Summary of the method: (§3)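 Cultured PE/CA-PJ15 cells loaded with FURA-2 AM for 60 min at 37 °C in the dark. Cells resuspended in HBSS pH 7.4, either Ca2+-free (0.1 mM EGTA) or with 1 mM Ca2+. Bisphosphonate added to 10 µM, then a second addition 150 s later to 30 µM. Ratio fluorescence read at ex 340/380 nm, em 510 nm, converted to [Ca2+]c. Δ[Ca2+]c (nM) taken 50 s after addition; mean of 10 experiments ± SEM.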

Homo sapiens [7] = species: Homo sapiens; experiment: Metal chelating activity in human PE/CA-PJ15 cells assessed as change in cytosolic Ca2+ concentration at 10 to 30 uM after 50 secs using Ca2+ free medium by FURA-2 AM probe-based spectrophotofluorometric analysis; type: functional, cell-based; summary of the method: as §3
Homo sapiens [8] = species: Homo sapiens; experiment: Metal chelating activity in human PE/CA-PJ15 cells assessed as decrease in cytosolic Ca2+ concentration at 10 to 30 uM after 50 secs using Ca2+ free medium by FURA-2 AM probe-based spectrophotofluorometric analysis
Homo sapiens [9] = species: Homo sapiens; experiment: Metal chelating activity in human PE/CA-PJ15 cells assessed as change in cytosolic Ca2+ concentration at 10 to 30 uM after 50 secs using Ca2+ containing medium by FURA-2 AM probe-based spectrophotofluorometric analysis; type: functional, cell-based; summary of the method: as §3
[10] = Lipophilicity, log P of the compound; type: physicochemical; conditions: octanol/water
[11] = Drug level in presence of tetraethyl (3-(indol-3-yl)propane-1,1-diyl)bis(phosphonate); type: physicochemical
Summary of the method: (§4)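 Substrate at 5 µM final with human liver microsomes (0.5 mg protein/ml) in 100 mM potassium phosphate pH 7.4, preincubated 5 min at 37 °C with shaking; started with 1 mM NADPH. Stopped at 0 and 30 min with cold acetonitrile containing labetalol internal standard. Protein spun down; supernatant analysed by HPLC-MS/MS for parent remaining.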

Homo sapiens [12] = species: Homo sapiens; experiment: Metal chelating activity in human PE/CA-PJ15 cells assessed as decrease in extracellular Ca2+ concentration by FURA-2 AM probe-based spectrophotofluorometric analysis; type: functional, cell-based; summary of the method: as §2
Liver microsome [13] = experiment: Drug metabolism in human liver microsomes assessed as radical of 3-allyl-1H-indole/3-methyl-1H-indole formation by measuring remaining compound level at 5 uM preincubated for 5 mins followed by NADPH addition measured after 30 mins by LC/MS analysis; type: ADME; conditions: 0.5 h; summary of the method: as §4
Liver microsome [14] = experiment: Drug metabolism in human liver microsomes assessed as radical of 3-allyl-5-fluoro-1H-indole formation by measuring remaining compound level at 5 uM preincubated for 5 mins followed by NADPH addition measured after 30 mins by LC/MS analysis; type: ADME; conditions: 0.5 h; summary of the method: as §4
Liver microsome [15] = experiment: Drug level in human liver microsomes treated with tetraethyl (3-(5-fluoroindol-3-yl)propane-1,1-diyl)bis(phosphonate) at 5 uM preincubated for 5 mins followed by NADPH addition measured after 30 mins by LC/MS analysis; type: ADME; conditions: 0.5 h; summary of the method: as §1

SMILES	Retention_time (Liver microsome [1])	Activity (Homo sapiens [3])	Activity (Homo sapiens [7])	Activity (Homo sapiens [9])	also measured
[CH]=CCc1c[nH]c2ccccc12	6.829 min	–	–	–	Drug metabolism (Liver microsome [2]): metabolite_detected
CCOP(=O)(OCC)C(CCc1c[nH]c2ccncc12)P(=O)(OCC)OCC	–	-6%	inactive	–	Activity (Homo sapiens [4]): 36 nM; Activity (Homo sapiens [5]): 67 nM; Activity (Homo sapiens [6]): Dose-dependent effect; Activity (Homo sapiens [8]): inactive
CCOP(=O)(OCC)C(CCc1c[nH]c2cc(C(F)(F)F)ccc12)P(=O)(OCC)OCC	–	-5%	Active	Active	–
CCOP(=O)(OCC)C(CCc1c[nH]c2ccc(C(F)(F)F)cc12)P(=O)(OCC)OCC	–	-16.5%	Active	Active	–
CC(O)(P(=O)(O)O)P(=O)(O)O [ETIDRONATE DISODIUM]	–	–	–	–	logP ([10]; read-out: logP): -3.8
CCOP(=O)(OCC)C(CCc1c[nH]c2cc(F)ccc12)P(=O)(OCC)OCC	–	-18%	Active	Active	–
[CH2]c1c[nH]c2ccccc12	5.183 min	–	–	–	Drug metabolism (Liver microsome [2]): metabolite_detected
O=P(O)(O)C(CCc1c(C2Nc3ccccc3C2CCC(P(=O)(O)O)P(=O)(O)O)[nH]c2ccccc12)P(=O)(O)O (stereo unspecified)	–	–	–	–	Drug metabolism [11]: metabolite_detected
NCCCC(O)(P(=O)(O)O)P(=O)(O)O	–	-7%	Active	Active	–
O=P([O-])(O)C(O)(Cc1cccnc1)P(=O)(O)O.[Na+] [RISEDRONATE SODIUM]	–	–	–	–	logP [10]: -3.6
O=P(O)(O)C(Cl)(Cl)P(=O)(O)O [CLODRONATE DISODIUM]	–	-12%	Active	Active	logP ([10]; read-out: logP): -2.4
O=P(O)(O)C(CCc1c[nH]c2ccccc12)P(=O)(O)O	–	–	–	–	Drug metabolism [11]: metabolite_detected
CCOP(=O)(OCC)C(CCc1c[nH]c2ccccc12)P(=O)(OCC)OCC	8.142 min	-73%	Active	Active	Activity (Homo sapiens [12]): Dose-dependent effect; Stability (Liver microsome [13]): 20%; Activity (Homo sapiens [8]): Active
CCOP(=O)(OCC)C(CCc1c[nH]c2ccc(F)cc12)P(=O)(OCC)OCC	8.365 min	-34%	Active	Active	Stability (Liver microsome [14]): 20%; Activity (Homo sapiens [8]): Active
[CH]=CCc1c[nH]c2ccc(F)cc12	5.628 min	–	–	–	Drug metabolism (Liver microsome [15]): metabolite_detected
NCCC(O)(P(=O)([O-])O)P(=O)([O-])O.[Na+].[Na+]	–	–	–	–	logP [10]: -4.7
